Experimental data from the EternaBench riboswitch data.

Test system: MS2 coat protein
Test: apparent Kd, MS2 coat protein; higher = weaker binding; RNA-MaP array; FMN 200 µM where present
How it was run: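 The apparent Kd comes from binding curves fitted cluster by cluster, filtered, and summarised as a median. Those curves followed SNAP-549-labelled MS2 coat protein from 0.7 or 1.5 nM, doubling to 3 µM, on Illumina sequencing-chip clusters where stalled E. coli RNA polymerase had transcribed the designs, without and then with constant ligand. The buffer was 100 mM Tris-HCl pH 7.5, 80 mM KCl, 4 mM MgCl2, BSA, DTT, yeast tRNA and Tween-20, and green signal was normalised to red-channel RNA signal and control-cluster median Fmax.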

[1] = designed as: OFF switch for flavin mononucleotide, no ligand
[2] = ligand present: flavin mononucleotide, designed as: OFF switch for flavin mononucleotide
[3] = designed as: ON switch for flavin mononucleotide, no ligand
[4] = ligand present: flavin mononucleotide, designed as: ON switch for flavin mononucleotide

| Sequence | apparent Kd [1] | apparent Kd [2] | apparent Kd [3] | apparent Kd [4] |
| --- | --- | --- | --- | --- |
| CGCUCAAUUACUUAGGAUAGAAUCAGAAGGCGUAACAUGAGGAUCACCCAUGUAUAGACGUGUAACGAGGAUAUGAAUUGAGCG | 5.36 nM | 5.34 nM | – | – |
| CGCUCUAUAUAUUUGGCAAGUAUCAGAAGGCGUUACAUGAGGAUCACCCAUGUUUUGAAUAGUAACGAGGAUAUGAUAUGAGCG | 22 nM | 24.2 nM | – | – |
| CGCUGCCACGCAGGAUAUGCAUUGGAUUACAAUGCAGAAGGGCGAUUACAUGAGGAUCACCCAUGUGUCGGCAGUGAAGAAGAG | – | – | 657 nM | 44.9 nM |
| CGCUGCCACGCAGGAUAUGCAUUGGAUUCCAAUGCAGAAGGGCGAUUACAUGAGGAUCACCCAUGUGUUGGCAGUGAAGAAGAG | – | – | 1230 nM | 77.9 nM |
| CGGAUGUGAGGAUAUACAUGAGGAUCACCCAUGUGAGCCAGCUAGAUGACUGGCUCGUGUAGAAGGCACGUCUG | 13.5 nM | 29.3 nM | – | – |
| CGGAUGUGAGGAUAUACAUGAGGAUCACCCAUGUGUGCCAGCUAGCUGACUGGCACUUGUAGAAGGCACGUCUG | 10.8 nM | 22 nM | – | – |
| CGGCAAGUCACAGGAUAUGGUGAUGUACAUGAGGAUCACCCAUGUCCGUCUUCUCUCACAAGAUGCCAGAAGGGUGACUUCCAG | – | – | 946 nM | 140 nM |
| CGGCACCGAGGAUAUACAUGAGGAUCACCCAUGUUUGUUGGGCCCUUAAGAUCUACGUGUAGAAGGUGGGUCGA | 131 nM | 167 nM | – | – |
| CGGCUGCUACGCCAGCUCGACGCACAGGAUAUGCUGUUACAUGAGGAUCACCCAUGUGGCCAAGAGCAGAAGGGUGAUUCGCGA | – | – | 33.6 nM | 35 nM |
| CGGGCACAUGAGGAUCACCCAUGUCAGGAUAUCGGCCGGCGGCCGCCGGGCCGCCGGCCGAGAAGGGACGCCCG | 16.4 nM | 18.7 nM | – | – |
| CGGGUCUGAGGAUAUCCAUCUUCAUACAUGAGGAUCACCCAUGUUUACCUUUGGGUUCCUGGAGAAGGCAGUUUUC | 74.9 nM | 78.4 nM | – | – |
| CGGUGACUGGUGAGGAUAUCGUGUUCGAAAGAACGUGAGAAGGCACAUGAGGAUCACCCAUGUGAUCCUCAUCG | 26.1 nM | 163 nM | – | – |
| CGGUUACAAGGAUAUACAUGAGGAUCACCCAUGUCUCUCCGGGCGGAUCGAUAAUUUUGUAGAAGGUGUAAGGG | 24.5 nM | 63.7 nM | – | – |
| CGUAACUGCAUAGGAUAUUGAUACAUGAGGAUCACCCAUGUUUUUCGGAUUAGAUAUAUACUUAGCAAGAAGGAUGGAGUUACG | – | – | 9.58 nM | 6.57 nM |
| CGUAAGCAAGGAUAUACAUGAGGAUCACCCAUGUAGCUUUGCUUCGUGGGCACAACAUGUAGAAGGUGCGAAAA | 15.3 nM | 13.3 nM | – | – |
| CGUAUCGAAGAAGGAUAUCGCAACGACAGCUAGGGCUAUUCUCAACAUGAGGAUCACCCAUGUUGCGAGAAGGUCUGCUAUGCG | 27.9 nM | 50.5 nM | – | – |
| CGUAUGGACAGAGGAUAUGCCGAUAGGAUCUACUAUCGAAGAAUCCUCACAUGAGGAUCACCCAUGUAGAAGGCUGUCCAUACU | 8.15 nM | 36.3 nM | – | – |
| CGUAUGUCAGGAUAUGUGUAUGCCGCUCAGGGCGAGCGGCAGCAGAAGGGACAUGAGGAUCACCCAUGUUCGGG | 62.5 nM | 127 nM | – | – |
| CGUCCUCUAGUUAGGAUAUUGUCUCGGAUACGAAACAAGAAGGGACAUGAGGAUCACCCAUGUAAUGAGGACGA | 29.2 nM | 28.2 nM | – | – |
| CGUGAGUCAGGAUAUUAGUAGUGUGUGGAUACAUAUAUUGCUGAGAAGGGACAUGAGGAUCACCCAUGUAUACG | 32 nM | 37.1 nM | – | – |
| CGUUAAUAUCGAGGAUAUGUCUAGACACAUGAGGAUCACCCAUGUAUGUGUAUAGAAGGCGAUAUUAACAGCAUGUUACAUGCA | – | – | 43 nM | 15.6 nM |

| Sequence | apparent Kd [1] | apparent Kd [2] | apparent Kd [3] | apparent Kd [4] |
| --- | --- | --- | --- | --- |
| CGUUAUAACGAGAAGGCUGUCUGCAGUCCAGACGGAGGAUAUCGAGAAGACAUGAGGAUCACCCAUGUACGCUGGUGUCUUCAU | 25.4 nM | 189 nM | – | – |
| CGUUGUUCCGCAGGAUAUGCAUUGGAUUACAAUGCAGAAGGGCGAUAACAUGAGGAUCACCCAUGUGUGGACAAUAAGGAAGAG | – | – | 811 nM | 62.1 nM |
| CUAAAUCAUGUAGGAUAUCGAUUGCGUCGCGAUCGAGAAGGACAUGAGGAUCACCCAUGUCAGAACGUCUGCGUUCAGACGUUG | 48.5 nM | 361 nM | – | – |
| CUAAAUCAUGUAGGAUAUGCAUGGCGAAGCUACGCAGAAGGACAUGAGGAUCACCCAUGUCUCUCCGUCUGCAUACAGACGGAG | 20.1 nM | 123 nM | – | – |
| CUACUCGUUGUGAGGAUAUCGUUUUCGUCACGGAUCGAGAAGGCACAUGAGGAUCACCCAUGUUUGAUGUGGAU | 32.1 nM | 79.7 nM | – | – |
| CUAGACAGAUCAGGAUAUCAUCGCAUGGUGCAUCCCUGUGAUUACAUGAGGAUCACCCAUGUGGAUGAGAAGGGAUUACUAUGU | 31.9 nM | 10.7 nM | – | – |
| CUAGCAACAUGAGGAUCACCCAUGUAGGAUAUCGCUAUUGUAAUCAUGAAACAUGAUUACAAUAGCGAGAAGGACAUAUGCUAA | 7.96 nM | 10.8 nM | – | – |
| CUAGCCCAGCCCGCCUAGUUCGGGAGAAGGAGGAGACAUGAGGAUCACCCAUGUGGCCUUAUCUCCUAGGAUAUCCCGGCGGGA | 5.56 nM | 21.6 nM | – | – |
| CUAUAUAAUACCUCAUGUACAUGAGGAUCACCCAUGUUAACUUAGGAUAUAUUUAUAUUAAUAGAGUAGAAGGAAGUACUAUUG | 27.4 nM | 21.2 nM | – | – |
| CUAUGCGGAAUAGGAUAUUCAUUCAUGAGGAUAGAAGAAGGGUUACAUGAGGAUCACCCAUGUAUACACAUGAGGAUCCCUUAG | 150 nM | 156 nM | – | – |
| CUAUGGCAAGGAUAUCUUGGCUAGAACAUGAGGAUCACCCAUGUCUACUGUACUAAUAUCGGAGAAGGUGCUAGAA | 27.6 nM | 19.1 nM | – | – |
| CUAUGGGCAGGAUAUGCAUAUCGGGAGUGGUCGCAAGCGUUACAUGAGGAUCACCCAUGUAGAAGGGCCGCGUC | 18.9 nM | 20.4 nM | – | – |
| CUAUUCCGAGGAUAUACAUGAGGAUCACCCAUGUCGGGCCUCUGCGUUUAGCGCGUAAGUAGAAGGUGGGUUUC | 31 nM | 32.9 nM | – | – |
| CUAUUGGUAACAGGAUAUAUGAGUCCUACAUGAGGAUCACCCAUGUAGGUGAUCUAACGAGAUUAGUAGAAGGGUUACCAAUAG | – | – | 16.9 nM | 8.34 nM |
| CUAUUUAGUGCCUCAUUUACAUGAGGAUCACCCAUGUUAACUUAGGAUAUAUUUAUAUUGUUAGAGUAGAAGGAAGUACAUUUU | 237 nM | 208 nM | – | – |
| CUCAGACAUGAGGAUCACCCAUGUGAGGAUAUGAUGCGAUCGUCGAAAGACGAUAGCAUCAGAAGGCACAAAUG | 78.4 nM | 305 nM | – | – |
| CUCAUGUGAGGAUAUGUGAUCAACCUUCUGUAUAGAUGAUGACAGAAGGCACAUGAGGAUCACCCAUGUAGAUC | 68.9 nM | 57.1 nM | – | – |
| CUCAUGUGAGGAUAUGUGAUCUGCCUUCUAUGUAGAUGAUCACAGAAGGCACAUGAGGAUCACCCAUGUAGAUC | 119 nM | 23.4 nM | – | – |
| CUCGUGUAAGGAUAUAUUGCAAUGACGAAAUUUGCCCUGAGAUAGAAGGUACAUGAGGAUCACCCAUGUGUCGG | 45.5 nM | 92.2 nM | – | – |
| CUCUUGAGUCAGGAUAUCGUGAGGCUAAUAAUACGAGAAGGGACAACAUGAGGAUCACCCAUGUGGUCGAAGAG | 32.9 nM | 78.3 nM | – | – |
| CUGAAGUCAGGAUAUUGUUAAUUUAGUUGUUUGUAUUAGUUCGAGAAGGGACAUGAGGAUCACCCAUGUAAGUC | 32 nM | 27.1 nM | – | – |
